ChEMBL document CHEMBL3739311 (ACS Med Chem Lett, 2015)
Values after ≈ are worked out from the molar mass of the structure shown.

Experiments:
[1] = biological target: Human immunodeficiency virus type 1 reverse transcriptase (Human immunodeficiency virus 1, UniProt Q72547); assay: Inhibition of wild-type HIV-1 reverse transcriptase by fluorescence assay
How it was run: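 Reverse transcription inhibition by wild-type RT enzyme, read by PicoGreen fluorescence; IC50 in nM.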

[2] = test system: Human immunodeficiency virus 1; assay: Antiviral activity against HIV-1 X4 expressing wild-type reverse transcriptase infected in human CD4+ T cells for 3 days by FACS analysis; type: functional, organism-based; conditions: Human immunodeficiency virus 1, X4, T-cell, 72 h
How it was run: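 Single-round infectivity assay using HIV strains carrying wild-type RT (WT X4); EC50 determined.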

[3] = test system: Human immunodeficiency virus 1; assay: Selectivity index, ratio of IC50 for HIV-1 reverse transcriptase K101P mutant to IC50 for wild-type HIV-1 reverse transcriptase
How it was run: (§1)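 PicoGreen fluorescence read-out of reverse transcription, run with both RT(WT) and RT(K101P) enzymes; IC50 determined for each enzyme. The fold-change is IC50 for RT(K101P) over IC50 for RT(WT).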

[4] = Aqueous solubility of compound; type: physicochemical
[5] = test system: Human immunodeficiency virus 1; assay: Antiviral activity against HIV-1 X4 expressing reverse transcriptase K101P mutant infected in human CD4+ T cells for 3 days by FACS analysis; type: functional, organism-based; conditions: Human immunodeficiency virus 1, T-cell, 72 h
How it was run: (§2)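 Single-round infectivity assay against HIV strains whose RT carries the K101P, K103N or Y181C mutation, alongside a WT X4 strain; EC50 determined.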

[6] = test system: Human immunodeficiency virus 1; assay: Antiviral activity against HIV-1 X4 expressing reverse transcriptase Y181C mutant infected in human CD4+ T cells for 3 days by FACS analysis; type: functional, organism-based; conditions: Human immunodeficiency virus 1, T-cell, 72 h; how it was run: as §2
[7] = test system: Human immunodeficiency virus 1; assay: Antiviral activity against HIV-1 X4 expressing reverse transcriptase K103N mutant infected in human CD4+ T cells for 3 days by FACS analysis; type: functional, organism-based; conditions: Human immunodeficiency virus 1, T-cell, 72 h; how it was run: as §2
[8] = biological target: Human immunodeficiency virus type 1 reverse transcriptase (Human immunodeficiency virus 1, UniProt Q72547, K101P); assay: Inhibition of HIV-1 reverse transcriptase K101P mutant by fluorescence assay; how it was run: as §1
[9] = Cytotoxicity against human CD4-positive T cells; type: cell-based, T-cell
[10] = test system: Human immunodeficiency virus 1; assay: Antiviral activity against HIV-1 NL4-3 expressing reverse transcriptase E138K mutant infected in MT-2 cells by MTT assay; type: functional, organism-based; conditions: Human immunodeficiency virus 1, NL4-3, MT2
[11] = test system: Human immunodeficiency virus 1; assay: Antiviral activity against HIV-1 NL4-3 expressing reverse transcriptase E138K/M184V mutant infected in MT-2 cells by MTT assay; type: functional, organism-based; conditions: Human immunodeficiency virus 1, NL4-3, MT2

Compound | IC50 [1] [nM] | EC50 [2] [nM] | Ratio IC50 [3] | solubility [4] [µg/mL] | EC50 [5] [nM] | EC50 [6] [nM] | EC50 [7] [nM] | IC50 [8] [nM] | CC50 [9] [nM] | EC50 [10] [nM] | EC50 [11] [nM]
N#C/C=C/c1cc(F)cc(Oc2ccc(F)cc2OCCn2ccc(=O)[nH]c2=O)c1 | 2.7 | 2 | 0.8 | 10.8 (≈ 26.3 µM) | 2 | 8 | 89 | 2.2 | 45000 |  | 
N#Cc1cc2c(Oc3ccccc3OCCn3ccc(=O)[nH]c3=O)cccn2c1 | 1.06 | 1 | 1.8 |  | 1 | 2 | 3 | 1.9 | > 100000 | 0.9 | 0.75
N#C/C=C/c1cc(Cl)cc(Oc2ccccc2OCCn2ccc(=O)[nH]c2=O)c1 | 3.3 | 5 | 0.6 |  | 8 | 23 | 50 | 2.1 | 18000 | 2.8 | 2.2
O=C1Nc2ccc(Cl)cc2[C@@](C#CC2CC2)(C(F)(F)F)O1 [EFAVIRENZ] |  |  |  |  | 870 | 41 | 836 |  |  |  | 
Cc1cc(/C=C/C#N)cc(C)c1Nc1ccnc(Nc2ccc(C#N)cc2)n1 [RILPIVIRINE] |  | 13 |  | < 0.1 | 1140 | 51 | 13 | 1000 |  |  | 
